Measured values as given in PMC3294036 (Nature structural & molecular biology, 2012).

Columns and labels:
[1] = test system: CN-YFP / AKAP79-YFP mobility in rat hippocampal neuron dendritic spines; experiment: FRAP microscopy in single dendritic spines; format: cell-based; conditions: wildtype AKAP79-YFP in dendritic spines, single exponential fit
[2] = test system: NFAT3 (NFATc4) nuclear translocation in hippocampal neurons; experiment: NFAT translocation assay after KCl depolarization; format: cell-based, rat; conditions: full-length AKAP79 expressed after AKAP150 RNAi; 3-min 90 mM KCl
CN = conditions: cited from earlier work; for Kd: read-out: Kd for CN, natural recognition sites
calcineurin (CN) [3] = target: calcineurin (CN) (UniProt Q08209); experiment: Calcineurin-AKAP79 competitive binding assay; parameters: species or system human; conditions: for Ki: read-out: estimated Ki, competition with fluorescent PVIVIT peptide for binding to CN, GST-AKAP79(333–348) fusion proteins (14mer), representative of three experiments
Sequence of calcineurin (CN) (Q08209 1-381): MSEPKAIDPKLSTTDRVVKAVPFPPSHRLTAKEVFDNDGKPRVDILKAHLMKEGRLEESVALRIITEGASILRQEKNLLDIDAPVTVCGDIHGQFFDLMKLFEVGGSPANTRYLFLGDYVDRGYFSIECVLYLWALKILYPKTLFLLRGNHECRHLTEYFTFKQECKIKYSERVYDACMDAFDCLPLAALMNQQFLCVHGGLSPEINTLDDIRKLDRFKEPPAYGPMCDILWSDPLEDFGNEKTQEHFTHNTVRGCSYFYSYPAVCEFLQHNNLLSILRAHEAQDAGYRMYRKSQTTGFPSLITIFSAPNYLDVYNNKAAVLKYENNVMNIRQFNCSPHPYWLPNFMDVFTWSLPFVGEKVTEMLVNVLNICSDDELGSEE
Sequence of calcineurin (CN) (P63098 16-170 partner): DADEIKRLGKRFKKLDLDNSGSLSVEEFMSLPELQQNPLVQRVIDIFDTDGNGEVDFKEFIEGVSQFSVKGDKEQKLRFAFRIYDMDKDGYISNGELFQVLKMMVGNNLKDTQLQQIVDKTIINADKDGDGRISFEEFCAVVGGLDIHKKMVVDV

calcineurin (CN) [4] = target: calcineurin (CN) (UniProt Q08209); format: binding, human; conditions: 36 °C
Summary of the method: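 ATTO 425-labeled AKAP79(333–408) donor (100 nM) was complexed with tetramethylrhodamine-labeled CN acceptor. The preformed complex was mixed in a stopped-flow instrument with 100 µM (final) unlabeled PVIVIT to block rebinding, at room temperature or 36 °C. Dissociation was followed as the fall in FRET signal, fitted as a single exponential; half-time was taken from the rate (n = 4).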

| Substance | rescue of NFAT nuclear translocation [2] | Kd (CN) | also measured |
| --- | --- | --- | --- |
| wildtype AKAP79: full-length RNAi-resistant human AKAP79 (YFP- or CFP-tagged) expressed in rat hippocampal neurons | rescued NFAT nuclear translocation |  | mobile fraction of AKAP79-YFP (maximal percent recovery) [1]: 61.8 ± 0.6% |
| PVIAVN |  | 250 µM |  |
| PRIEIA |  |  | shift in Kd caused by PRIEIT>PRIEIA substitution in NFAT1 (CN): 10 fold |
| PQIIIS |  | 5 µM |  |
| PPAIIIA | as efficiently as wildtype AKAP79 |  |  |
| PSIRIT |  | ~25 µM |  |
| PRIEIT |  | ~25 µM |  |
| AIAIIIT |  |  | Ki (calcineurin (CN) [3]): 3.7 µM |
| PAAIIIT |  |  | Ki (calcineurin (CN) [3]): 47 µM |
| PSIQIT |  | ~25 µM |  |
| PIAIIIA | somewhat less efficiently |  |  |
| PPAIIIT | completely unable to rescue signaling |  | fold stronger binding to CN than wildtype AKAP79 (calcineurin (CN) [3]; GST fusion proteins displacing labeled PVIVIT): ~ 4 fold; half-time of dissociation (calcineurin (CN) [4]; corresponding to mean dissociation rate): ~ 163 ms; mean dissociation rate (calcineurin (CN) [4]; preformed complex mixed with excess unlabelled PVIVIT, mean of n = 4): 4.24 s⁻¹ |
